Series [1] concerns SARS-CoV-2. The series is described as follows: Antiviral activity against SARS-CoV2 USA-WA1/2020 infected in African green monkey Vero E6 cells assessed as reduction in viral plaques incubated for 3 days by plaque reduction neutralization test. The series is classed as functional, organism-based. Conditions: Severe acute respiratory syndrome coronavirus 2, USA-WA1/2020, Vero C1008, 72 h.

Series [2] is described as follows: Cytotoxicity against HEK293T/17 cells assessed as inhibition of cell growth incubated for 48 hrs by MTT assay. The series is classed as toxicity, cell-based. Conditions: human, hek293t/17, 48 h. The essentials: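 293T cells seeded and held 24 h at 37 °C, 5% CO2, then exposed in triplicate for 48 h to a range of compound concentrations. Compounds were taken from DMSO stocks and diluted in culture medium. Viability was read by MTT. CC50 was taken from normalised % viability plotted against log10 concentration.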

Series [3] deals with SARS-CoV-2. Briefly: Antiviral activity against SARS-CoV2 Beta infected in African green monkey Vero E6 cells assessed as reduction in viral plaques incubated for 3 days by plaque reduction neutralization test. The series is classed as functional, organism-based. Conditions: Severe acute respiratory syndrome coronavirus 2, Beta, Vero C1008, 72 h.
Series [4] deals with SARS-CoV-2. The series is described as follows: Antiviral activity against SARS-CoV2 Delta infected in African green monkey Vero E6 cells assessed as reduction in viral plaques incubated for 3 days by plaque reduction neutralization test. Conditions: Severe acute respiratory syndrome coronavirus 2, Delta, Vero C1008, 72 h. The series is classed as functional, organism-based.

Molecules are shown by their SMILES.

As to `C[C@@H](OC(C)(C)C)[C@H](NC(=O)OCc1ccccc1)C(=O)N1C[C@H]2[C@@H]([C@H]1C(=O)N[C@H](C=O)C[C@@H]1CCNC1=O)C2(C)C`, the figures for the EC50 in the series with SARS-CoV-2 [1], in the series with SARS-CoV-2 [3] and with SARS-CoV-2 [4] were 1080 nM, 2280 nM and 750 nM, respectively. The CC50 in series [2] worked out at 163000 nM.

With `CC(C)(C)[C@H](NC(=O)OCc1ccccc1)C(=O)N1C[C@H]2[C@@H]([C@H]1C(=O)N[C@H](C=O)C[C@@H]1CCNC1=O)C2(C)C`, the EC50 in the series with SARS-CoV-2 [1] amounted to 2940 nM; in the series with SARS-CoV-2 [3] it was 860 nM; in the series with SARS-CoV-2 [4], 1040 nM. The CC50 in series [2] stood at 144000 nM.

Regarding `CC(C)(C)OC(=O)N[C@H](C(=O)N1C[C@H]2[C@@H]([C@H]1C(=O)N[C@H](C=O)C[C@@H]1CCNC1=O)C2(C)C)C(C)(C)C`, the EC50 in the series on SARS-CoV-2 [1] was 610 nM; in the series on SARS-CoV-2 [4] it was 1000 nM. Besides, the CC50 in series [2] turned out to be 34200 nM.

The values are drawn from ChEMBL document CHEMBL5113496, “A systematic exploration of boceprevir-based main protease inhibitors as SARS-CoV-2 antivirals” (Eur J Med Chem, 2022).
